Data from PMC10471475 (Parasites, Hosts and Diseases, 2023).
Where “and” joins values, the source holds several entries; their conditions need not be identical. Identical values can stand only once. Marks after values point to notes of the source that are not given here.

How the values were obtained:
[1] = system: mouse mammary tumor FM3A cells; conditions: in vitro; cited from earlier work
[2] = system: P. falciparum; conditions: cited from earlier work
[3] = system: malaria parasites in mice; conditions: ointment, transdermal, cited from earlier work
[4] = Pharmacokinetic analysis of N-89 in mice after single po or iv administration; assay type: in vivo, ICR mice; conditions: for plasma concentration: detection limit 5 ng/ml
Summary of the method: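 Male ICR mice got a single dose of test compound: 75 mg/kg po in olive oil or 30 mg/kg iv in 10% ethanol/10% Cremophor EL/80% saline. Blood sampled 0.25–10 h, one sample per mouse, 5 mice per time. Plasma obtained by centrifugation 10 min, 945 g, 4°C, acetonitrile-extracted, then LC/MS/MS (detection limit 5 ng/ml). Cmax observed; AUC and MRT from the mean time course (n=5).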

[5] = system: P. berghei (NK65 strain); experiment: Antimalarial activity following repeated oral dosing; assay type: in vivo, Plasmodium berghei; conditions: for Parasitemia day 1: before treatment (treatment days 2-4); for Parasitemia day 2: start of treatment
[6] = system: P. berghei (NK65 strain); experiment: Peters' 4-day suppressive test by different administration routes; assay type: in vivo, Plasmodium berghei
Summary of the method: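 Peters' 4-day test: male ICR mice, iv inoculation of 1×10^5 P. berghei NK65-infected erythrocytes. First dose 2 h post-inoculation, then dosing on days 0–3. Routes and doses: po 0–80 mg/day in olive oil; iv 0–80 mg/day in ethanol/Cremophor EL/saline 10:10:80; sq 0–8 mg/day in the iv vehicle. Vehicle controls; 5 mice/group. Day-4 thin-film parasitemia, expressed as percent reduction; ED50/ED90 by sigmoidal dose-response fit.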

[7] = system: P. berghei; conditions: cited from earlier work
[8] = ICR, mouse, plasma, iv, 30 mg/kg
[9] = ICR, mouse, plasma, po, 75 mg/kg
[10] = 50 mg/kg po thrice daily days 2-4
[11] = 50 mg/kg po thrice daily for 3 days
[12] = 75 mg/kg po 3 times daily days 2-4
[13] = po, olive oil, 4 days, parasitemia on day 4

Compound: C1CCCCCC2(CCCCC1)OOCCCOO2 [N-89, 1,2,6,7-tetraoxaspiro[7.11]nonadecane]
- toxicity against P. falciparum relative to FM3A cells (selective toxicity) [1]: 350 fold
- EC50 value of P. falciparum in vitro [2]: 6.8 ng/mL
- day from which parasites disappeared post-treatment ([3]; 60 mg/kg twice daily for 4 days at 0.2% parasitemia): 7 days
- recurrence and dermal irritation ([3]; 60 mg/kg twice daily for 4 days): without parasite recurrence or dermal irritation
- AUC(0-inf) [4, 8]: 13600 ng·h/mL
- AUC(0-t) [4, 8]: 13600 ng·h/mL
- MRT [4, 8]: 14.4 min
- Vd [4, 8]: 0.53 L/kg
- clearance [4, 8]: 36.8 mL/min/kg
- concentration at 0.25 h [4, 8]: 18.3 µg/mL
- half-life [4, 8]: 90 min
- bioavailability ([4]; ICR, mouse, plasma, oral, 75 mg/kg): 7.01%
- AUC(0-inf) [4, 9]: 2380 ng·h/mL
- AUC(0-t) [4, 9]: 2370 ng·h/mL
- Cmax [4, 9]: 1.59 µg/mL
- MRT [4, 9]: 107 min
- Tmax [4, 9]: 45 min
- concentration at 8 h [4, 9]: 0.0081 µg/mL
- half-life [4, 9]: 58.2 min
- plasma concentration ([4]; mice, 30 mg/kg iv, at 5 h): could not be detected
- plasma concentration ([4]; mice, 75 mg/kg po, at 10 h): could not be detected
- Cmax ([4]; mice, single dose 75 mg/kg po (Table 1)): 1590 µg/mL
- Parasitemia day 1 ([5]; 50 mg/kg po group): 0.10±0.04%
- Parasitemia day 3 [5, 10]: 0.11±0.06%
- Parasitemia day 4 [5, 10]: 0.01±0.01%
- Parasitemia day 5 [5, 10]: 0.002±0.004^c %
- Parasitemia day 6 [5, 10]: 0.00^b %
- parasitemia of the one mouse not yet cured on day 5 [5, 10]: 0.01%
- Parasitemia day 2 [5, 10]: 0.51±0.14%
- cure effect [5, 11]: complete cure effect
- day on which parasites were eliminated / all mice cured, no recurrence to day 30 [5, 11]: 6 days
- Parasitemia day 3 [5, 12]: 0.26±0.05%
- Parasitemia day 4 [5, 12]: 0.01±0.01^a %
- Parasitemia day 5 [5, 12]: 0.00^b %
- Parasitemia day 6 [5, 12]: 0.00%
- parasitemia of the 4 mice not yet cured on day 4 [5, 12]: below 0.015%
- Parasitemia day 2 [5, 12]: 0.70±0.19%
- day on which parasites were eliminated / all mice cured, no recurrence to day 30 ([5]; 75 mg/kg po 3 times daily for 3 days): 5 days and 4 to 5 days
- Parasitemia day 1 ([5]; 75 mg/kg po group): 0.09±0.07%
- ED50 ([6]; Plasmodium berghei, 96 h, sq, ethanol:Cremophor EL:saline 1:1:8, 4 days): 2.5 ± 1.1 mg/kg
- ED50 ([6]; Plasmodium berghei, iv, 96 h, iv, ethanol:Cremophor EL:saline 1:1:8, 4 days): 14.5 ± 1.9 mg/kg
- ED90 ([6]; iv, ethanol:Cremophor EL:saline 1:1:8, 4 days): 21.0 ± 0.8 mg/kg
- ED50 [6, 13]: 20.5 ± 2.0 mg/kg
- ED90 [6, 13]: 43.5 ± 1.5 mg/kg
- ED90 ([6]; sq, ethanol:Cremophor EL:saline 1:1:8, 4 days): 3.8 ± 1.0 mg/kg

Compound: C[C@H]1[C@@H](OCc2ccc(C(=O)O)cc2)O[C@@H]2O[C@@]3(C)CC[C@H]4[C@H](C)CC[C@@H]1[C@@]24OO3 [artelinic acid]
- effect of topical gel on infected mice ([7]; gel applied topically twice/day x 3 days post-infection, dose 270 mg/kg): prevented the death

Compound: CO[C@H]1O[C@@H]2O[C@@]3(C)CC[C@H]4[C@H](C)CC[C@@H]([C@H]1C)[C@@]24OO3 [artemether]
- effect of topical formulation on infected mice ([7]; improved formulation, same experimental conditions, dose 60 mg/kg): efficient
